Here are results for eleven molecules from ChEMBL document CHEMBL1154045, “In vitro and in vivo anticancer activity of 2-deacetoxytaxinine J and synthesis of novel taxoids and their in vitro anticancer activity” (Eur J Med Chem, 2009).

Active and inactive are the calls of the source. The calls are words filed in the database; no cut-off is given here.

One assay has as its system MCF7. The assay can be described thus: Anticancer activity against estrogen-positive human MCF7 cells after 18 hrs by MTT assay. Particulars: MCF7, 18 h. It counts as functional, cell-based. The gist of the method:
(§1)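 MTT assay: 1 × 10⁴ cells/well seeded in DMEM with 10% FBS and held 24 h at 37 °C in a CO₂ incubator. Compounds were diluted in culture medium and added alongside a vehicle control. After 18 h of exposure, MTT (5 mg/mL stock) was added and plates were incubated a further 4 h.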
A general note: Formazan colour is commonly taken as a measure of viable cells.

The subject of the next assay is MDA-MB-231. The assay can be described thus: Anticancer activity against estrogen-receptor-negative human MDA-MB-231 cells after 18 hrs by MTT assay. Particulars: MDA-MB-231, 18 h. It counts as functional, cell-based. In a few lines: as §1
The next assay relates to HEK293. Put plainly: Cytotoxicity against HEK293 cells after 18 hrs by MTT assay. It counts as cell-based. Particulars: Homo sapiens, HEK293, 18 h. The gist of the method: as §1
The next assay deals with A2780 ADR. The assay can be described thus: Reversal of P-gp-mediated multidrug resistance in human 2780AD cells assessed as vincristine accumulation. It counts as cell-based.
A further assay relates to Rattus norvegicus. The assay can be described thus: Antitumor activity against DMBA-induced mammary tumor in Sprague-Dawley rat assessed as tumor regression at 10 mg/kg, po administered for 30 days. It counts as functional, organism-based. Set-up: dose 10 mg/kg.

The IC50 is the point on the concentration scale where inhibition reaches its midpoint. For `C=C1[C@@H](OC(=O)/C=C/c2cccnc2)C[C@H](OC(C)=O)[C@]2(C)[C@@H]1C[C@@H]1C[C@H](OC(C)=O)C(C)=C([C@@H](OC(C)=O)[C@@H]2OC(C)=O)C1(C)C`, the values for the IC50 in the assay with MCF7, with MDA-MB-231 and with HEK293 were 34 µM, more than 50 µM and more than 50 µM, respectively.
For the molecule `C=C1[C@@H](OC(=O)CCc2ccccc2)C[C@H](OC(C)=O)[C@]2(C)[C@@H]1C[C@@H]1C[C@H](OC(C)=O)C(C)=C([C@@H](OC(C)=O)[C@@H]2OC(C)=O)C1(C)C`, the figures for the half-maximal inhibitory concentration (IC50) in the assay on MCF7, with MDA-MB-231 and in the assay on HEK293 were 15 µM, 20 µM and 10 µM, respectively.
Take `COc1ccc(CCN(C)CCCC(C#N)(c2ccc(OC)c(OC)c2)C(C)C)cc1OC` (stereo not given): the Activity in the assay with A2780 ADR stood at 254%.
In turn, `CC(=O)O[C@H]1C(=O)[C@@]2(C)[C@H]([C@H](OC(=O)c3ccccc3)[C@]3(O)C[C@H](OC(=O)[C@H](O)[C@@H](NC(=O)c4ccccc4)c4ccccc4)C(C)=C1C3(C)C)[C@]1(OC(C)=O)CO[C@@H]1C[C@@H]2O` [PACLITAXEL] came in with an IC50 in the assay on HEK293 of 43 µM.
Take `C=C1[C@@H](OC(=O)Cc2ccccn2)C[C@H](OC(C)=O)[C@]2(C)[C@@H]1C[C@@H]1C[C@H](OC(C)=O)C(C)=C([C@@H](OC(C)=O)[C@@H]2OC(C)=O)C1(C)C`: the results for the IC50 in the assay with MCF7, in the assay with MDA-MB-231 and in the assay on HEK293 were 28 µM, more than 50 µM and more than 50 µM, respectively.
Turning to `CC/C(=C(\c1ccccc1)c1ccc(OCCN(C)C)cc1)c1ccccc1` [TAMOXIFEN], the figures for the half-maximal inhibitory concentration (IC50) in the assay with MCF7 and in the assay with MDA-MB-231 were 12 µM and 24 µM, respectively.
Consider `C=C1[C@@H](OC(=O)c2cccnc2)C[C@H](OC(C)=O)[C@]2(C)[C@@H]1C[C@@H]1C[C@H](OC(C)=O)C(C)=C([C@@H](OC(C)=O)[C@@H]2OC(C)=O)C1(C)C`, for which the IC50 in the assay with MCF7, with MDA-MB-231 and in the assay with HEK293 was more than 50 µM throughout.
On to `C=C1[C@@H](OC(=O)/C=C/c2ccccc2)C[C@H](OC(C)=O)[C@]2(C)[C@@H]1C[C@@H]1C[C@H](OC(C)=O)C(C)=C([C@@H](OC(C)=O)[C@@H]2OC(C)=O)C1(C)C`, for which the IC50 in the assay with MCF7 is 20 µM; with MDA-MB-231, 10 µM; in the assay with HEK293, more than 50 µM. Further, in the assay with Rattus norvegicus, the result was Active. For the same molecule, the Activity with A2780 ADR is 266%.
As for `C=C1[C@H]2C[C@@H]3C[C@H](OC(C)=O)C(C)=C([C@@H](OC(C)=O)[C@H](OC(C)=O)[C@]2(C)[C@@H](OC(C)=O)C[C@@H]1O)C3(C)C`, the IC50 in the assay with MCF7, with MDA-MB-231 and in the assay with HEK293 was more than 50 µM each time.
With `C=C1[C@@H](OC(=O)CCc2cccnc2)C[C@H](OC(C)=O)[C@]2(C)[C@@H]1C[C@@H]1C[C@H](OC(C)=O)C(C)=C([C@@H](OC(C)=O)[C@@H]2OC(C)=O)C1(C)C`, the IC50 in the assay on MCF7 was 39 µM; in the assay on MDA-MB-231, more than 50 µM; with HEK293 it was more than 50 µM.
As for `C=C1[C@@H](OC(=O)[C@@H](O)[C@H](O)c2ccccc2)C[C@H](OC(C)=O)[C@]2(C)[C@@H]1C[C@@H]1C[C@H](OC(C)=O)C(C)=C([C@@H](OC(C)=O)[C@@H]2OC(C)=O)C1(C)C`, the 50% inhibitory concentration (IC50) in the assay on MCF7 was more than 50 µM; in the assay on MDA-MB-231 it was 13 µM; with HEK293 it was more than 50 µM.
